The values that follow come from paper PMC4358770 (Journal of medicinal chemistry, 2010).

What is called half-life is the time needed for the level to fall by half in the phase considered. Broadly, the EC50 is the concentration needed to bring the measured effect to its halfway point.

Like-named read-outs stand apart in the source and are kept apart here.

Data set [1] is described as follows: Chemical stability at pH 1.4 and 37 °C, monitored by HPLC. It counts as physicochemical. Particulars: for t1/2 of hydrolysis at pH 1.4: pH 1.4, 37 °C, KCl/HCl buffer.
Data set [2] is described as follows: Stability in human blood serum at 37 °C. It counts as in vitro ADME.
The target in data set [3] is calf intestine alkaline phosphatase (Bos taurus, UniProt P19111). Briefly: Hydrolysis by alkaline phosphatase. Conditions: for resistance to hydrolysis by alkaline phosphatase: over 30 min at 37 °C; for degradation by alkaline phosphatase after 3 h: 0.2 mg analogue/77.5 μL, 12.5 units of AP, 37 °C.
Data set [4] deals with rabbit IOP. Particulars: topically applied to New Zealand white rabbits; cited from earlier work.
Data set [5] relates to rabbit IOP. Briefly: IOP measurements in normotensive rabbits. Format: in vivo, New Zealand white rabbits. A digest of the protocol:
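Male New Zealand white rabbits (2.5 ± 0.5 kg) on a 12 h/12 h light/dark cycle. Test compound was applied unilaterally to the cornea at 100 μM in 10 μL, with 0.9% saline vehicle in the contralateral eye. Design was blinded, with two baseline readings by rebound tonometer and follow-up to 8 h. Dose–response used 1 nM–100 μM, taking the maximal response per dose. […] Mean-time effect was the time from 50% maximal IOP decrease to 50% recovery. Mean ± SEM of 8–10 experiments.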

A further data set deals with P2Y1R. Conditions: read-out: EC50 at P2Y1R; cited from earlier work.
The conditions of data set [6]: pH 1.4, 37 °C; cited from earlier work.
The conditions of data set [7]: cited from earlier work.
The nature of data set [8]: pKa and ionization of the terminal phosphate/phosphonate. It counts as physicochemical. Particulars: pH 7.4, terminal phosphate/phosphonate.
The target of a further data set is turkey P2Y1 receptor (Meleagris gallopavo, UniProt P49652). It counts as cell-based. Particulars: replacement of nonbridging oxygen with BH3.
The mark [9] stands for this setting: human blood serum/RPMI-1640, 37 °C.

Chain of calf intestine alkaline phosphatase (P19111 20-533): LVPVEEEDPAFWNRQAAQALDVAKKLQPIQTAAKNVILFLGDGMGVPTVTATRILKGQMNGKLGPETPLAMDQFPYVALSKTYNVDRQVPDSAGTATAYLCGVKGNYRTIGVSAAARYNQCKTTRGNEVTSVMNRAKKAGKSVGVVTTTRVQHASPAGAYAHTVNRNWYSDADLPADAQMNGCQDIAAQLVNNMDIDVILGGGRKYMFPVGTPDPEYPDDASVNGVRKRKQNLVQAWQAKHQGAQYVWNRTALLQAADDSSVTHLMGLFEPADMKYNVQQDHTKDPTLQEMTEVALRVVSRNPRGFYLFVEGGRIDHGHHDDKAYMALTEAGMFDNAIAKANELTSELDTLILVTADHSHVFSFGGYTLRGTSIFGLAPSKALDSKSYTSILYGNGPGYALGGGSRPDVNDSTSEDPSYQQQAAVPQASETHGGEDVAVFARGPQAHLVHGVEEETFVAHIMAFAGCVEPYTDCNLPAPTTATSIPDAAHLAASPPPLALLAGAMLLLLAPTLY
Chain of turkey P2Y1 receptor (P49652 whole entry): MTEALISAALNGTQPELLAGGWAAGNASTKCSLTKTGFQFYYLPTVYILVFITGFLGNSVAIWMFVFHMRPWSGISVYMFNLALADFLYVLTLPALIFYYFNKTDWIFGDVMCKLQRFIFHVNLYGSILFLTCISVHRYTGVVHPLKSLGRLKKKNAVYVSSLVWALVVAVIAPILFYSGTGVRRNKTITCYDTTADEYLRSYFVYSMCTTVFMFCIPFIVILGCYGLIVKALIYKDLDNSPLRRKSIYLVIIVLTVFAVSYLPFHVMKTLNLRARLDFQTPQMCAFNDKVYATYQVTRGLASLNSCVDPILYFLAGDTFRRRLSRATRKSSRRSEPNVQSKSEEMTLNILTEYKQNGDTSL

`CSc1nc(N)c2ncn([C@@H]3O[C@H](COP(=O)(O)C(Cl)(Cl)P(=O)(O)O)[C@@H](O)[C@H]3O)c2n1` [analogue 14, 2-MeS-Rα,β-dichloromethylene-ADP]: in data set [1] (pH 1.4, after 6 days), the “hydrolysis of the starting material at pH 1.4” value amounted to 15%. Moreover, the “degradation in human blood serum over 24 h” value in data set [2] (setting [9]) is reported as “completely resistant”.

`BP(=O)(OCC1OC(n2cnc3c(N)nc(SC)nc32)C(O)C1O)OP(=O)(O)C(F)(F)P(=O)(O)O` (stereo not drawn) [analogue 10, α-borano-β,γ-CF2-2-MeS-ATP]: the “resistance to hydrolysis by alkaline phosphatase” value in data set [3] was “completely resistant”. In the case of `Nc1ncnc2c1ncn2[C@@H]1O[C@H](COP(=O)(O)OP(=O)(O)OP(=O)(O)OC[C@@H]2O[C@H](n3cnc4c(N)ncnc43)[C@@H](O)[C@H]2O)[C@@H](O)[C@H]1O` [Ap3A, diadenosine triphosphate], the “effect on IOP (increase or reduction)” value with rabbit IOP [4] is “increase IOP”. On to `Nc1ncnc2c1ncn2[C@@H]1O[C@H](COP(=O)(O)OP(=O)(O)OP(=O)(O)OP(=O)(O)OP(=O)(O)OC[C@H]2O[C@@H](n3cnc4c(N)ncnc43)[C@H](O)[C@@H]2O)[C@@H](O)[C@H]1O` [Ap5A, diadenosine pentaphosphate], for which the “effect on IOP (increase or reduction)” value in the data set on rabbit IOP [4] was “increase IOP”. In the case of `CC(C)OC(=O)CCC/C=C\C[C@@H]1[C@@H](CC[C@@H](O)CCc2ccccc2)[C@H](O)C[C@@H]1O` [latanoprost], the “duration of the reduction in IOP (mean-time effect)” value (from here on “duration of the reduction in IOP”) with rabbit IOP [5] (commercial drug, 0.005%, 40 μL) is listed as 5.5 h. As to `Nc1ncnc2c1ncn2[C@@H]1O[C@H](COP(=O)(O)OP(=O)(O)OP(=O)(O)OP(=O)(O)O)[C@@H](O)[C@H]1O` [Ap4, adenosine tetraphosphate], the “effect on IOP (increase or reduction)” value in the data set on rabbit IOP [4] is “reduced”. Turning to `CSc1nc(N)c2ncn([C@@H]3O[C@H](COP(=O)(O)OP(=O)(O)O)[C@@H](O)[C@H]3O)c2n1` [analogue 7, 2-MeS-ADP], in data set [3], the “degradation by alkaline phosphatase after 3 h” value stood at 87%. The same molecule showed a half-life at 0.248 mM in data set [2] (human, human blood serum diluted with RPMI-1640 medium) of 23.5 h. As to `CSc1nc(N)c2ncn([C@@H]3O[C@H](COP(=O)(O)C(F)(F)P(=O)(O)O)[C@@H](O)[C@H]3O)c2n1` [analogue 13, 2-MeS-adenosine-5′-O-diphosphate-α,β-difluoromethylene], in data set [1] (pH 1.4, after 30 days), the “starting material remaining at pH 1.4” value was 61%. Consider `Nc1ncnc2c1ncn2[C@@H]1O[C@H](COP(=O)(O)OP(=O)(O)OP(=O)(O)OP(=O)(O)OC[C@H]2O[C@@H](n3cnc4c(N)ncnc43)[C@H](O)[C@@H]2O)[C@@H](O)[C@H]1O` [Ap4A, diadenosine tetraphosphate], for which the “effect on IOP (increase or reduction)” value in the data set with rabbit IOP [4] is “reduced”. Regarding “2-MeS-α-borano-ATP (A-isomer) [analogue 4A]”, the EC50 in the data set with P2Y1R is 0.0026 µM. For the molecule `BP(=O)(OC[C@H]1O[C@@H](n2cnc3c(N)nc(SC)nc32)[C@H](O)[C@@H]1O)OP(=O)(O)CP(=O)(O)O` (stereo partly drawn) [analogue 3B], the EC50 in the data set with P2Y1R was 17.2 µM. Take α-B,β,γ-CH2-ATP [analogue 2]: the “t1/2 of hydrolysis at pH 1.4” value in data set [6] is listed as 19 h. As to `CSc1nc(N)c2ncn([C@@H]3O[C@H](COP(=O)(O)OP(=O)(O)C(Cl)(Cl)P(=O)(O)O)[C@@H](O)[C@H]3O)c2n1` [analogue 9, β,γ-CCl2-2-MeS-ATP], the “t1/2 of hydrolysis at pH 1.4” value in data set [1] came out at 65 h. For the same molecule, the “duration of the reduction in IOP” value with rabbit IOP [5] (100 μM, 10 μL) was 4.5 h. For the same molecule, in [2] (setting [9]), the “degradation in human blood serum over 24 h” value worked out at 15%.

In the case of `BP(=O)(OCC1OC(n2cnc3c(N)nc(SC)nc32)C(O)C1O)OP(=O)(O)C(Cl)(Cl)P(=O)(O)O` (stereo not drawn) [analogue 12, α-borano-β,γ-CCl2-2-MeS-ATP], in data set [3], the “resistance to hydrolysis by alkaline phosphatase” value is reported as “completely resistant”. Turning to `CSc1nc(N)c2ncn([C@@H]3O[C@H](COP(=O)(O)OP(=O)(O)CP(=O)(O)O)[C@@H](O)[C@H]3O)c2n1` [analogue 1, 2-MeS-β,γ-CH2-ATP], in the data set on P2Y1R, the EC50 was 0.08 µM. Besides, the “t1/2 in human blood serum” value in data set [7] is on record as 12.1 h. The “duration of the reduction in IOP” value with rabbit IOP [5] (100 μM, 10 μL) worked out at 3.5 h. Besides, the “fraction ionized at physiological pH” value in [8] is given as 9%. On to `Nc1ncnc2c1ncn2[C@@H]1O[C@H](COP(=O)(O)OP(=O)(O)O)[C@@H](O)[C@H]1O` [ADP], for which, in [3], the “degradation by alkaline phosphatase after 3 h” value is on record as “completely degraded”. Moreover, the “half-life in human blood serum” value in data set [2] (setting [9]) is recorded as 1.4 h. Take `BP(=O)(OC[C@H]1O[C@@H](n2cnc3c(N)nc(SC)nc32)[C@H](O)[C@@H]1O)OP(=O)(O)C(F)(F)P(=O)(O)O` (stereo partly drawn) [analogue 10B, 2-MeS-adenosine-5′-O-(α-boranotriphosphate)-β,γ-CF2]: the “t1/2 of hydrolysis at pH 1.4” value in [1] is around 8 h. The “fold reduction in P2Y1R activity vs analogue 8” value at turkey P2Y1 receptor stood at 3 fold. For `BP(=O)(OC[C@H]1O[C@@H](n2cnc3c(N)nc(SC)nc32)[C@H](O)[C@@H]1O)OP(=O)(O)CP(=O)(O)O` (stereo partly drawn) [analogue 3, 2-MeS-α-B,β,γ-CH2-ATP], the “t1/2 of hydrolysis at pH 1.4” value in data set [6] is reported as 14.5 h.
